High-throughput results as filed in PubChem BioAssay.
DNA FID counter: compounds displacing fluorescent DNA intercalator, primary screen, artefact control for HCV NS3 helicase inhibitor project, biochemical, FID fluorescence; DNA fluorescent intercalator displacement; inhibition, % at 7.9 µM; actives 0.17% (n = 290,000); AID 1845, 2009; in the data active = inhibition above about 37%;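 also: 0% = vehicle and 100% = reference compound; higher means more ethidium bromide displaced from hairpin DNA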
RAD54 branch: inhibitors of human RAD54 branch migration, primary screen, biochemical, fluorescence, single point; DNA repair and recombination protein RAD54-like (Homo sapiens), Q92698; RAD54 Holliday junction branch migration, FAM/BHQ fluorescence; inhibition, % at 10.4 µM; actives 0.14% (n = 360,000); AID 602329, 2012;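 active = mean normalized replicate activity at least 40 and at least half of replicates scoring 40 or more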;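 also: 0% = median of neutral control wells and 100% = median of positive control wells; inhibitors cause a drop in the FAM fluorescence signal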
UBC13 polyUb: UBC13 polyubiquitin chain formation inhibitors, primary screen, biochemical, TR-FRET, uHTS; Ubiquitin-conjugating enzyme E2 N (Homo sapiens), P61088; inhibition, % at 20 µM; actives 0.47% (n = 330,000); AID 485273, 2010; in the data active = inhibition above about 45%, passing the limit was not always enough
Target sequence (P61088 whole entry, looked up): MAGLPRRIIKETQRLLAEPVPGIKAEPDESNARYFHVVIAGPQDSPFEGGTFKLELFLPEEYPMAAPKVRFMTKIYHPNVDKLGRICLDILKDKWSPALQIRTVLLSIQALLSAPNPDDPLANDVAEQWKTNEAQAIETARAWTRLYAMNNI
RAD52 anneal inh: RAD52 DNA annealing inhibitors, primary screen, biochemical, FRET, single point, set 2; recombinant RAD52 DNA annealing, FRET fluorescence; actives 0.46% (n = 360,000); inhibition, % at 18.7 µM;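 active = every replicate showing at least 50% inhibition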
Neddylation inh: inhibitors of cullin neddylation, primary screen, biochemical, TR-FRET, uHTS, NAE and Ubc12 | actives 0.58% (n = 360,000) | AID 651699, 2012 | calls only at 25 µM | NEDD8-conjugating enzyme Ubc12 (Homo sapiens) + NEDD8-activating enzyme E1 regulatory …; in the data active = inhibition above about 36%
Apaf1 inhib: inhibitors of human Apaf-1 apoptosome, primary screen, biochemical, DEVD-Rh110 fluorescence, uHTS | AID 489030, 2010 | inhibition, % at 20 µM | actives 0.71% (n = 330,000) | reconstituted apoptosome caspase-3 activity; active = inhibition of at least 40% at 20 µM;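 also: plate controls were DMSO wells for no effect and DEVD-CHO caspase inhibitor wells for full effect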
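Assay system: Apoptosome proteins | Medium: pH 7.5 Hepes buffer with CHAPS, BSA, DTT | Also added: Cytochrome c and DEVD-Rh110 substrate | Times: 30 min plus 50 min, RT | Detection: Rhodamine 110 fluorescence at Ex 480/Em 540 nm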
Apaf-1 inh conf2: Apaf-1 inhibitors, single-dose retest, confirmation, biochemical, fluorescence, DEVD-Rh110, 20 µM; shares compounds with Apaf1 inhib; reconstituted apoptosome, caspase-3 DEVD-Rh110 fluorescence; inhibition, % at 20 µM; actives 25% (n = 1,800);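 active = mean inhibition of at least 40% at 20 µM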;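 also: plate controls were DMSO wells for no effect and DEVD-CHO caspase inhibitor control wells for full effect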
Rh110 interf inh: Rh110 fluorescence interference by putative Apaf-1 inhibitors, confirmation, artefact control for Apaf-1 inhibitor project, biochemical, 20 µM | shares compounds with Apaf1 inhib | quenched caspase reaction | activation (fluorescence interference), % at 20 µM | 1,800 tested, under 10 active;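 active = signal rise of 40% or more at 20 µM, treated as a fluorescence artifact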
Active calls of the source: *; i = inactive; nt = no result given. Rows were chosen to be rich in hits. Some 1.6% of all compounds tested hit in one or more screens of this group.

SMILES | DNA FID counter | RAD54 branch | UBC13 polyUb | RAD52 anneal inh | Neddylation inh | Apaf1 inhib | Apaf-1 inh conf2 | Rh110 interf inh
Cc1noc(C)c1S(=O)(=O)Nc1ccc2c(c1)C(=O)N([C@@H](C)CO)C[C@H](C)[C@@H](CN(C)C(=O)Nc1ccc3c(c1)OCO3)OCCCC[C@H](C)O2 | nt | 12 | nt | -2 | nt | nt | nt | nt
CC1(C)Nc2ccc(O)cc2-c2c1ssc2=S | 4 | nt | -25 | nt | i | 51* | 34 | 15
COc1cc(-c2cc(C(=O)OCC(=O)NC3CC3)c3ccccc3n2)cc(OC)c1OC | nt | 0 | 15 | -19 | i | 5 | nt | nt
COc1ccccc1C1/C(=C(\O)c2ccc3c(c2)OCCO3)C(=O)C(=O)N1CCCn1ccnc1 (stereo not given) | -3 | -7 | -18 | -2 | i | 45* | 12 | -1
CC(C)CC#Cc1ccc2c(c1)O[C@@H](CN(C)CC1CCOCC1)[C@@H](C)CN([C@@H](C)CO)S2(=O)=O | nt | 4 | nt | 16 | nt | nt | nt | nt
Cc1ccc(NC(=S)Nc2cccc3cnccc23)cc1C | -3 | 5 | -48 | -19 | i | 53* | 23 | 11
Cn1cccc1CC(=O)N/N=C/C(Cl)=C/c1ccccc1 | -11 | nt | -6 | -2 | i | 4 | nt | nt
O=c1cccccc1NCc1ccccc1 | -6 | 2 | -18 | -13 | i | 45* | 7 | 6
C[C@H](CO)N1C[C@H](C)[C@H](CN(C)C(=O)CN(C)C)Oc2cc(C3=CCCC3)ccc2S1(=O)=O | nt | 1 | nt | 0 | nt | nt | nt | nt
